Results pooled from the literature.
Compare with care: the assays were run in different laboratories.
CDK2 with cyclin A2: Cyclin-dependent kinase 2, with cyclin A2 (CDK2, Homo sapiens, UniProt P24941)
ST14: Suppressor of tumorigenicity 14 protein (ST14, Homo sapiens, UniProt Q9Y5Y6)

| target | test | setting | quantity | value | Compound |
| --- | --- | --- | --- | --- | --- |
| Protein kinase C eta type (PRKCH, Homo sapiens, UniProt P24723) | enzyme activity, inhibitor | 1 µM | remaining activity | 115% | COc1cc(-c2cncc3c2CN(C)Cc2cc(N4CCNCC4)ccc2-3)cc(OC)c1OC |
| CDK2 with cyclin A2 | enzyme activity, inhibitor | 1 nM | inhibition | 4.03% | CC(=O)Nc1c(N)nc(SCC(=O)N/N=C/c2ccc([N+](=O)[O-])cc2)[nH]c1=O |
| ST14 | enzyme activity, inhibitor | 0.1 µM | remaining activity | 5% | CC(C)C[C@H](NC(=O)[C@H](Cc1cscn1)NC(=O)CCc1ccccc1)C(=O)N[C@@H](CCCNC(=N)N)C(=O)c1nc2ccccc2s1 |
| Tyrosine-protein kinase ZAP-70 (ZAP70, Homo sapiens, UniProt P43403) | enzyme activity, inhibitor, radiometric | 1 µM | remaining activity | 95% | CNc1ncc2c(/C=C/C(=O)N3CCC(OC)CC3)nn(Cc3cccc(C(F)(F)F)c3)c2n1 |
| CDK2 with cyclin A2 | enzyme activity, inhibitor | 1 nM | inhibition | 8.32% | CC(=O)Nc1c(N)nc(SCC(=O)NN)[nH]c1=O |
| ST14 | enzyme activity, inhibitor | 0.1 µM | remaining activity | 84% | N=C(N)NCCC[C@H](NC(=O)C1(NC(=O)[C@H](Cc2cscn2)NC(=O)CCc2ccccc2)CCCC1)C(=O)c1nc2ccccc2s1 |
| CDK2 with cyclin A2 | enzyme activity, inhibitor | 200 pM | inhibition | 12.3% | CNC(=O)c1cc(Oc2ccc(NC(=O)Nc3ccc(Cl)c(C(F)(F)F)c3)cc2)ccn1 |
| ST14 | enzyme activity, inhibitor | 0.1 µM | remaining activity | 4% | CC[C@@H](C)[C@H](NC(=O)[C@H](Cc1cscn1)NC(=O)CCc1ccccc1)C(=O)N[C@@H](CCCNC(=N)N)C(=O)c1nc2ccccc2s1 |
| ALK tyrosine kinase receptor (ALK, Homo sapiens, UniProt Q9UM73, C1156Y) | binding, competition with immobilised ligand | 1 µM | remaining binding | 79% | C=CC(=O)N1CCC(COCC(=O)N2CCN(c3nc(-c4cnc(N)nc4C(F)F)nc(N4CCOC[C@@H]4C)n3)CC2)CC1 |
| Angiopoietin-1 receptor (TEK, Homo sapiens, UniProt Q02763) | binding, competition with immobilised ligand | 1 µM | remaining binding | 60% | Cc1cc([C@@H](C)Nc2ccccc2C(=O)O)c2nc(N3CCC(F)(F)CC3)c(C#N)c(=O)n2c1 |
